Experimental findings from ChEMBL document CHEMBL1128459, “Characterization of potent and selective antagonists at postsynaptic 5-HT1A receptors in a series of N4-substituted arylpiperazines” (J Med Chem, 1995) are described below.

The subject of assay [1] is Rattus norvegicus. Kind of assay: Minimum effective agonist dose administered subcutaneously. The conditions noted are these: sc, read-out: MED. The format is functional. Summed up:
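Male Wistar rats (200-220 g) were given the test drug alone sc in water (1.0 mL/kg), with vehicle reinjected at 30 min. Rectal temperature change from basal was measured 60 min after the first injection. MED for hypothermia was set against vehicle by ANOVA with Dunnett's test, P < 0.05.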

The test system of assay [2] is Rattus norvegicus. The assay is described as follows: Compound after subcutaneous administration was evaluated for antagonist activity against hypothermia induced by 8-hydroxy -DPAT in rat. It counts as functional. The conditions noted are these: sc, read-out: ID50 (the source's name). Summed up: (§1)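 Male Wistar rats (200-220 g) had rectal temperature taken, then received the test drug sc in distilled water (1.0 mL/kg). After 30 min they got 8-OH-DPAT 0.16 mg/kg sc, and temperature was remeasured 30 min later. Change from basal was scored.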

Assay [3] in a line: Ratio of MED (agonist) to that of MED (antagonist) values. It counts as functional. A digest of the protocol: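 The MED for inducing hypothermia alone was divided by the MED for blocking 8-OH-DPAT (0.16 mg/kg sc) hypothermia. Both MEDs came from sc dosing in male Wistar rats and were tested against vehicle by ANOVA with Dunnett's test, P < 0.05.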
The target of assay [4] is 5-hydroxytryptamine receptor 1B (Rattus norvegicus, UniProt P28564). Kind of assay: Binding affinity at 5-hydroxytryptamine 1B receptor. A digest of the protocol: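 Rat frontal cortex membranes (1/40 wt/vol) were homogenized in 50 mM Tris pH 7.7 with pargyline, 4 mM CaCl2 and 0.1% ascorbic acid, then preincubated for 30 min at 37 °C. Labelled with 2.0 nM [3H]-5-HT, with 100 nM 8-OH-DPAT and 100 nM mesulergine masking 5-HT1A/5-HT2A sites; 5-CT defined nonspecific binding.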

Assay [5] concerns Rattus norvegicus. The assay is described as follows: Minimum effective antagonist dose administered subcutaneously. The format is functional. The conditions noted are these: sc, read-out: MED. A digest of the protocol: as §1
For assay [6], the species on record is Rattus norvegicus. The assay is described as follows: Maximum antagonist effect (% effect) expressed relative to 8-hydroxy-DPAT (100%). It counts as functional. Summed up:
(§2)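 In the rat rectal-temperature model (sc dosing, 8-OH-DPAT 0.16 mg/kg sc for antagonism), the maximal percentage of induced hypothermia (agonist) and of block of 8-OH-DPAT hypothermia (antagonist) was recorded. Each value is given with the dose at which it was reached.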

Assay [7] deals with T1, 5-hydroxytryptamine receptor 1A (Rattus norvegicus, UniProt P19327).
T1 sequence (P19327 whole entry): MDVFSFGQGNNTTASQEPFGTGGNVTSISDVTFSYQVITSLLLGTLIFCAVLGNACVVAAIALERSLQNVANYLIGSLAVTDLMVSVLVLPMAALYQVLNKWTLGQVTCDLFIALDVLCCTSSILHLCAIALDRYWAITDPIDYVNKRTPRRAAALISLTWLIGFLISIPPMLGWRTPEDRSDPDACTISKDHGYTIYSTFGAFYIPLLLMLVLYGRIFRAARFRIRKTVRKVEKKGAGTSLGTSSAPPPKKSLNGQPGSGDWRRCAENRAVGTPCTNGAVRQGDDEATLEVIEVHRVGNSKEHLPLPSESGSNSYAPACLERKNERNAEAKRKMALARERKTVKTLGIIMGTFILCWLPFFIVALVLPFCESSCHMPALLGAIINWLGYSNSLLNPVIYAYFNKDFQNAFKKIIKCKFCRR
Kind of assay: Binding affinity at 5-hydroxytryptamine 1A receptor. Summed up:
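Rat hippocampal membranes (1/100 wt/vol) in 50 mM Tris pH 7.7 with 4 mM CaCl2, 0.1% ascorbic acid and pargyline. Membranes were spun at 25000g, preincubated 30 min at 37 °C and respun, then incubated with 0.4 nM [3H]-8-OH-DPAT for 30 min at 25 °C. 5-HT defined nonspecific binding, and samples were filtered on PEI-soaked GF/B. IC50 came from regression; pKi = −log[IC50/(1+[L]/Kd)].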

The target of assay [8] is D(2) dopamine receptor (Rattus norvegicus) (UniProt P61169).
Assay [9] is filed under the species Rattus norvegicus. Kind of assay: Maximum agonist effect (% effect) expressed relative to 8-hydroxy-DPAT (100%). The format is functional. Summed up: as §2

Bounds are passed on as bounds.

Chain of D(2) dopamine receptor (Rattus norvegicus) (P61169 whole entry): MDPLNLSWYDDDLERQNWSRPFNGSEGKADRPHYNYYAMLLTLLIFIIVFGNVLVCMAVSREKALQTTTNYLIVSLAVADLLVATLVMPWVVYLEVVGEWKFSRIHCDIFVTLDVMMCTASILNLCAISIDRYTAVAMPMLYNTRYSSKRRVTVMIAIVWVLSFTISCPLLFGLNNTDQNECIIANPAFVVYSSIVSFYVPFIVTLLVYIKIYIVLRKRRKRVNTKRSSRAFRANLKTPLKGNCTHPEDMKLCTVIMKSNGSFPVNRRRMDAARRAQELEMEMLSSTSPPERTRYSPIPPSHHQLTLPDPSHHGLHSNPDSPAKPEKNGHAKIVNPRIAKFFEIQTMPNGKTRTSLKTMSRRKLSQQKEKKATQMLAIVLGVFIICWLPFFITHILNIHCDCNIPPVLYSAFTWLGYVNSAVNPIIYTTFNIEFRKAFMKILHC
Chain of 5-hydroxytryptamine receptor 1B (P28564 whole entry): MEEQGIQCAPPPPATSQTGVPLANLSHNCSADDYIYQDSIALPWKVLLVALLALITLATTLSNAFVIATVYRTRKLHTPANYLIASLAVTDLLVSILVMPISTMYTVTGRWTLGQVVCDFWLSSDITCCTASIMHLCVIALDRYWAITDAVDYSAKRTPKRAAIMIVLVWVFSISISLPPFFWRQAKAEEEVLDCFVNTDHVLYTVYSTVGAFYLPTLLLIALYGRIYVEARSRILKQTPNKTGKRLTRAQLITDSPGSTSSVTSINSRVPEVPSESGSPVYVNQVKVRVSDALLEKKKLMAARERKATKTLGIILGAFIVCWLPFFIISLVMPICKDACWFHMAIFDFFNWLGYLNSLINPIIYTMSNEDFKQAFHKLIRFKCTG

What is called Ki is a measure of affinity in units of concentration, obtained from inhibition or displacement. As to `C1=C(CCN2CCN(c3cccc4c3OCCO4)CC2)c2ccccc2C1`, the minimal effective dose in assay [1] was over 2.5 mg/kg; in assay [5] it was 0.63 mg/kg. Further, in assay [2], the ED50 was 0.45 mg/kg. Moreover, the Ratio in assay [3] is over 4. In addition, the Ki in assay [4] was 251 nM; in [7], 0.794 nM. The Max effect was 94% in assay [6] and 21% in assay [9]. In addition, the ID50 in [8] is over 40 mg/kg.
As to `c1ccc2c(c1)CC(CCN1CCN(c3cccc4c3OCCO4)CC1)C2`, the minimal effective dose was found to be 10 mg/kg in assay [1] and 0.16 mg/kg in assay [5]. Also, the ED50 in assay [2] stood at 0.27 mg/kg. Also, the Ratio in assay [3] came to 62.5. The compound also had a Ki in assay [4] of 692 nM. The Max effect in assay [6] is 100%; in assay [9], 50%. In assay [8], this compound yielded an ID50 of 5.9 mg/kg.
In the case of `c1ccc2c(c1)CC2CCN1CCN(c2cccc3c2OCCCO3)CC1` (stereo unspecified), the figures for the minimal effective dose in [1] and in [5] were 40 mg/kg and 1.25 mg/kg, respectively. Moreover, in assay [2], the ED50 amounted to 2.68 mg/kg. Moreover, the Ratio in [3] amounted to 32. For the same compound, the Ki in assay [4] was 562 nM; in assay [7], 1.15 nM. Besides, the Max effect in assay [6] is 72%; in [9], 31%. The compound also registered an ID50 in assay [8] of 30 mg/kg.
Turning to `C1=C(CCN2CCN(c3cccc4c3OCCO4)CC2)c2ccccc2CCC1`, the minimal effective dose is over 40 mg/kg in assay [1] and 2.5 mg/kg in [5]. Besides, the ED50 in assay [2] worked out at 5.02 mg/kg. In assay [3], the Ratio is over 16. In addition, the Ki in [4] is 380 nM; in assay [7], 3.16 nM. The Max effect in assay [6] came to 55%; in [9] it was 33%. In assay [8], the ID50 was 40 mg/kg.
Take `c1cc2c(c(N3CCNCC3)c1)OCCO2` [ELTOPRAZINE]: the minimal effective dose in assay [1] was 2.5 mg/kg; in assay [5], over 40 mg/kg. Also, the ED50 in [2] is over 40 mg/kg. For the same compound, the Ratio in assay [3] was under 0.06. Besides, the Max effect in assay [6] was found to be 0%; in assay [9], 100%.
With `c1ccc2c(c1)CC2CN1CCN(c2cccc3c2OCCO3)CC1` (stereo unspecified), the minimal effective dose is 10 mg/kg in assay [1] and 0.63 mg/kg in [5]. Further, the ED50 in [2] was 0.67 mg/kg. In assay [3], the Ratio was 15.8. In addition, the inhibitory constant (Ki) in [4] is 214 nM; in [7], 1.78 nM. Moreover, the Max effect in assay [6] stood at 85%; in assay [9], 100%. The same compound showed an ID50 in [8] of over 40 mg/kg.
`c1ccc2c(c1)CCC2CCCN1CCN(c2cccc3c2OCCO3)CC1` (stereo unspecified): the minimal effective dose was found to be 10 mg/kg in [1] and 0.16 mg/kg in [5]. Moreover, the ED50 in assay [2] is 0.29 mg/kg. In addition, the Ratio in assay [3] stood at 62.5. The results for the Ki in [4] and in assay [7] were 204 nM and 0.617 nM, respectively. For the same compound, the Max effect in assay [6] was found to be 81%; in assay [9], 100%. Further, in assay [8], the ID50 is over 40 mg/kg.
For the compound `COc1cc2nc(N3CCN(C(=O)c4ccco4)CC3)nc(N)c2cc1OC`, the ID50 in assay [8] is over 10 mg/kg.
Consider `C1=C(CCN2CCN(c3cccc4c3OCCO4)CC2)c2ccccc2CC1`, for which the minimal effective dose in assay [1] was over 40 mg/kg; in assay [5], 0.63 mg/kg. Moreover, the ED50 in [2] was 0.4 mg/kg. Moreover, the Ratio in [3] was over 63.5. Also, the Ki was 229 nM in assay [4] and 2 nM in [7]. The Max effect in [6] was determined as 100%; in assay [9], 14%. In assay [8], this compound yielded an ID50 of over 40 mg/kg.
Consider `c1ccc2c(c1)CC(CN1CCN(c3cccc4c3OCCO4)CC1)C2`, for which the minimal effective dose in assay [1] was over 10 mg/kg; in [5], 0.63 mg/kg. For the same compound, the ED50 in [2] came out at 0.55 mg/kg. The Ratio in [3] is over 15.8. The Ki in assay [4] was 490 nM; in assay [7] it was 2.82 nM. The values for the Max effect in assay [6] and in assay [9] were 87% and 0%, respectively. In [8], the ID50 was over 40 mg/kg.
Take `COc1ccc2c(c1)C(CCN1CCN(c3cccc4c3OCCO4)CC1)C2` (stereo unspecified): the minimal effective dose in assay [1] is 10 mg/kg; in assay [5], 0.63 mg/kg. Further, in assay [2], the ED50 came out at 0.48 mg/kg. Also, in [3], the Ratio is 15.8. The Ki in assay [4] was 316 nM; in assay [7], 1.26 nM. The Max effect in assay [6] came to 95%; in assay [9], 35%. The same compound yielded an ID50 in assay [8] of over 40 mg/kg.
For `c1ccc2c(c1)CC2CN1CCN(c2cccc3ccoc23)CC1` (stereo unspecified), the minimal effective dose in [1] is over 10 mg/kg; in assay [5], 2.5 mg/kg. For the same compound, the ED50 in [2] came to 1.12 mg/kg. In addition, the Ratio in assay [3] was over 4. Also, the figures for the Ki in [4] and in assay [7] were 912 nM and 7.94 nM, respectively. Further, the Max effect in assay [6] came to 96%; in assay [9] it was 15%.
As to `c1ccc2c(c1)CCCCC2CCN1CCN(c2cccc3c2OCCO3)CC1` (stereo unspecified), the minimal effective dose in assay [1] was over 10 mg/kg; in assay [5], 5 mg/kg. Also, the ED50 in assay [2] was 4.26 mg/kg. The Ratio in [3] was over 2. Also, the values for the Ki in [4] and in assay [7] were 776 nM and 6.61 nM, respectively. The Max effect in assay [6] was found to be 96%; in assay [9], 9%. This compound also gave an ID50 in assay [8] of over 10 mg/kg.
In the case of `Fc1cccc2c1CC2CN1CCN(c2cccc3c2OCCO3)CC1` (stereo unspecified), the minimal effective dose in assay [1] is over 10 mg/kg; in assay [5], 0.63 mg/kg. Also, the ED50 in assay [2] was determined as 2.51 mg/kg. Also, the Ratio in assay [3] is over 15.8. Moreover, the figures for the Ki in [4] and in assay [7] were 316 nM and 1.78 nM, respectively. In addition, the results for the Max effect in [6] and in assay [9] were 61% and 19%, respectively. For the same compound, in [8], the ID50 is over 40 mg/kg.
For `COc1cc2c(cc1OC)C(CCN1CCN(c3cccc4c3OCCO4)CC1)C2` (stereo unspecified), the results for the minimal effective dose in assay [1] and in assay [5] were over 40 mg/kg and 1.25 mg/kg, respectively. The ED50 in assay [2] stood at 1.41 mg/kg. Besides, in [3], the Ratio was over 32. Also, the values for the Ki in assay [4] and in [7] were 794 nM and 3.16 nM, respectively. The Max effect was determined as 96% in [6] and 4% in assay [9]. Further, in [8], the ID50 is over 40 mg/kg.
With `C1=C(CCN2CCN(c3cccc4c3OCCO4)CC2)Cc2ccccc21`, the values for the minimal effective dose in assay [1] and in assay [5] were 10 mg/kg and 0.31 mg/kg, respectively. The ED50 in [2] was 0.36 mg/kg. In addition, the Ratio in assay [3] is 32.2. Also, the inhibitory constant (Ki) is 933 nM in assay [4] and 0.537 nM in assay [7]. In addition, the values for the Max effect in assay [6] and in assay [9] were 81% and 76%, respectively.
On to `c1ccc2c(c1)CC2CCCN1CCN(c2cccc3c2OCCCO3)CC1` (stereo unspecified), for which the minimal effective dose was over 2.5 mg/kg in [1] and 0.16 mg/kg in assay [5]. In [2], the ED50 was 0.27 mg/kg. Also, the Ratio in assay [3] was over 15.6. The inhibitory constant (Ki) in [4] is 617 nM; in assay [7], 0.794 nM. The Max effect is recorded as 85% in assay [6] and 21% in assay [9].
As for `c1ccc2c(c1)CC2CN1CCN(c2cccc3c2OCCCO3)CC1` (stereo unspecified), the minimal effective dose was over 10 mg/kg in assay [1] and 0.63 mg/kg in assay [5]. For the same compound, in [2], the ED50 was determined as 0.32 mg/kg. Further, the Ratio in assay [3] is over 15.8. Also, the Max effect is listed as 91% in assay [6] and 76% in assay [9]. This compound also showed a Ki in [7] of 7.94 nM. The ID50 in assay [8] is over 40 mg/kg.
